Experimental data as given in ChEMBL document CHEMBL3352730, “Synthesis and effects on cell viability of flavonols and 3-methyl ether derivatives on human leukemia cells” (Eur J Med Chem, 2014).
pIC50: −log10 of the molar value.

Assays:
[1] = test system: U-937; assay: Induction of cell cycle arrest in human U937 cells assessed as accumulation at G2/M phase at 10 uM after 24 hrs by propidium iodide staining based flow cytometry (reference value: 22.8 +/- 1.6%); format: functional
[2] = Cytotoxicity against human HL60/MX1 cells after 72 hrs by MTT assay; format: functional, cell-based; conditions: HL60/MX1, 72 h
How it was run: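 MTT colorimetric assay with 72 h continuous exposure. IC50 was fitted per experiment by non-linear regression. Values are means with SE from at least three independent experiments, each run in triplicate.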

O=c1c(O)c(-c2ccc(Br)cc2)oc2ccccc12
Activity [1]: 18.7% | pIC50 [2]: 5.19
